Source: PMC6363533 (Biochemistry, 2018)
Where a chain is given by its changes, count along the chain named. Marks after values point to notes of the source that are not given here.

B1: KMM: His-tagged recombinant β-antithrombin double mutant, Lys125 and Arg129 mutated to Met (protein)
chain: HGSPVDICTAKPRDIPMNPMCIYRSPEKKATEDEGSEQKIPEATNRRVWELSKANSRFATTFYQHLADSKNDNDNIFLSPLSISTAFAMTKLGACNDTLQQLMEVFKFDTISEKTSDQIHFFFAMLNCMLYRKAQKSSKLVSANRLFGDKSLTFNETYQDISELVYGAKLQPLDFKENAEQSRAAINKWVSNKTEGRITDVIPSEAINELTVLVLVNTIYFKGLWKSKFSPENTRKELFYKADGESCSASMMYQEGKFRYRRVAEGTQVLELPFKGDDITMVLILPKPEKSLAKVEKELTPEVLQEWLDELEEMMLVVHMPRFRIEDGFSLKEQLQDMGLVDLFSPEKSKLPGIVAEGRDDLYVSDAFHKAFLEVNEEGSEAAASTAVVIAGRSLNPNRVTFKANRPFLVFIREVPLNTIIFMGRVANPCVK
modifications: left off: His6, C-terminal, kept
B2: MMM: His-tagged recombinant β-antithrombin triple mutant, Lys114, Lys125 and Arg129 mutated to Met (protein)
chain: B1 chain with K114M
modifications: left off: His6, C-terminal, kept
B3: MKM: His-tagged recombinant β-antithrombin double mutant, Lys114 and Arg129 mutated to Met (protein)
chain: B1 chain with K114M, M125K
modifications: left off: His6, C-terminal, kept
B4: MMR: His-tagged recombinant β-antithrombin double mutant, Lys114 and Lys125 mutated to Met (protein)
chain: B1 chain with K114M, M129R
modifications: left off: His6, C-terminal, kept

Legend:
antithrombin = details: read-out: Kd of TNS binding to antithrombin; cited from earlier work
[1] = assay type: binding; details: for Loss of nonionic binding energy relative to wild-type / Kd: natural pentasaccharide; for Kd: read-out: KD,obs, I 0.04, pH 6.0, 25°C, measured directly at I 0.04 or calculated from the ionic strength dependence of KD,obs
Method in brief: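 Recombinant His-tagged antithrombin (~100 nM), expressed in Sf9 and Ni-NTA purified, was titrated with pentasaccharide at 25°C. Binding was followed by tryptophan fluorescence enhancement (ex 280 nm, em 340 nm). Stocks were diluted extensively. Data were fit by quadratic binding equation for KD and stoichiometry.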

Rapid = assay type: binding; details: for Limiting rate constant at heparin saturation (k+2 + k−2) / 1/K2 / k+2, forward conformational activation rate constant / k−2, reverse conformational activation rate constant: natural pentasaccharide; for 1/K2 / k+2, forward conformational activation rate constant / k−2, reverse conformational activation rate constant: I 0.04, pH 6.0, 25°C; for k+2, forward conformational activation rate constant / k−2, reverse conformational activation rate constant: ±S.E.; for k−2, reverse conformational activation rate constant: possibly overestimated (conformational selection pathway)
factor Xa = factor Xa (Homo sapiens, UniProt P00742); assay type: biochemical; details: for k−H FXa, association rate constant of free antithrombin / k−H FXa, fractional wild-type value (in parentheses) / Enhancement of basal reactivities with both factors Xa and IXa: absence of heparin; for k−H FXa, association rate constant of free antithrombin / k−H FXa, fractional wild-type value (in parentheses) / kH FXa, association rate constant of heparin-complexed antithrombin / kH FXa, fractional wild-type value (in parentheses): 20 mM MES; for k−H FXa, association rate constant of free antithrombin / kH FXa, association rate constant of heparin-complexed antithrombin: 5 mM CaCl2, 0.1 % PEG 8000, pH 6.0, 25°C, ±S.E.; for k−H FXa, fractional wild-type value (in parentheses) / kH FXa, fractional wild-type value (in parentheses): 5 mM CaCl2, pH 6.0, 25°C; for Enhancement of basal reactivities with both factors Xa and IXa: relative to wild-type, range covers factor Xa and factor IXa; for kH FXa, association rate constant of heparin-complexed antithrombin / kH FXa, fractional wild-type value (in parentheses): natural pentasaccharide complex
factor IXa = factor IXa (Homo sapiens, UniProt P00740); assay type: biochemical; details: for k−H FIXa, association rate constant of free antithrombin / k−H FIXa, fractional wild-type value (in parentheses): absence of heparin; for k−H FIXa, association rate constant of free antithrombin / k−H FIXa, fractional wild-type value (in parentheses) / kH FIXa, association rate constant of heparin-complexed antithrombin / kH FIXa, fractional wild-type value (in parentheses): 20 mM MES; for k−H FIXa, association rate constant of free antithrombin / kH FIXa, association rate constant of heparin-complexed antithrombin: 5 mM CaCl2, 0.1 % PEG 8000, pH 6.0, 25°C, ±S.E.; for k−H FIXa, fractional wild-type value (in parentheses) / kH FIXa, fractional wild-type value (in parentheses): 5 mM CaCl2, pH 6.0, 25°C; for kH FIXa, association rate constant of heparin-complexed antithrombin / kH FIXa, fractional wild-type value (in parentheses): natural pentasaccharide complex; for Heparin-activated reactivity with factor IXa, % of wild-type: saturating natural pentasaccharide, MES/Ca2+ pH 6 buffer
[2] = estimated based on factor Xa reactivity enhancements

Chain of factor IXa (P00740 47-191 limits assumed): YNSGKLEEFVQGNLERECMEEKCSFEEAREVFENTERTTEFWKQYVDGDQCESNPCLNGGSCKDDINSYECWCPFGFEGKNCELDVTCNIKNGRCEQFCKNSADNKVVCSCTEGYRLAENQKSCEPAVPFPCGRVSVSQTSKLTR
Chain of factor IXa (P00740 227-461 limits assumed): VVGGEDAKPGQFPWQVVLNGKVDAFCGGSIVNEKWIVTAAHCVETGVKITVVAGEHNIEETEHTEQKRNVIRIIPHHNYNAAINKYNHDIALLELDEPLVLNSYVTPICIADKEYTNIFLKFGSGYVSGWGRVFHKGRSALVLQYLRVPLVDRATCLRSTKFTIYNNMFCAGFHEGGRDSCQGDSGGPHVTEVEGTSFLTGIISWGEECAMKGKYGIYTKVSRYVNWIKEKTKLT
Chain of factor Xa (P00742 41-179 limits assumed): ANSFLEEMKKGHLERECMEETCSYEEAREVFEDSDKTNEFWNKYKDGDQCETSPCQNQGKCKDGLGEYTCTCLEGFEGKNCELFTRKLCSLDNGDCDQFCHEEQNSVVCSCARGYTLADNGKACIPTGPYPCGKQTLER
Chain of factor Xa (P00742 235-488 limits assumed): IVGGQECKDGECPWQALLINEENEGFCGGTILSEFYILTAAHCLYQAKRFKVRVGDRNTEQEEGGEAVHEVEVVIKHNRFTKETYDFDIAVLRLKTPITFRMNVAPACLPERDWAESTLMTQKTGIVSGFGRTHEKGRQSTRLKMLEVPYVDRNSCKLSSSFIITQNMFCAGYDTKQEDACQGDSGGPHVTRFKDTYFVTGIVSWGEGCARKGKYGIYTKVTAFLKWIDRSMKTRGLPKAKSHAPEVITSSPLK

Molecule	Loss of nonionic binding energy relative to wild-type [1]	Kd [1]	Limiting rate constant at heparin saturation (k+2 + k−2) (Rapid; I 0.04, pH 6, 25°C)	1/K2 (Rapid; 1/K2 = (K1/KD,obs) − 1)	k+2, forward conformational activation rate constant (Rapid)	k−H FXa, association rate constant of free antithrombin (factor Xa)	k−H FXa, fractional wild-type value (in parentheses) (factor Xa)	Enhancement of basal reactivities with both factors Xa and IXa (factor Xa)	kH FXa, association rate constant of heparin-complexed antithrombin (factor Xa)	kH FXa, fractional wild-type value (in parentheses) (factor Xa)	k−H FIXa, association rate constant of free antithrombin (factor IXa)	k−H FIXa, fractional wild-type value (in parentheses) (factor IXa)	kH FIXa, association rate constant of heparin-complexed antithrombin (factor IXa)	kH FIXa, fractional wild-type value (in parentheses) (factor IXa)	also measured
Cc1ccc(Nc2ccc3cc(S(=O)(=O)O)ccc3c2)cc1 [TNS, 2-p-toluidinylnaphthalene-6-sulfonate]															Kd (antithrombin): > 10000 nM
KKM: His-tagged recombinant β-antithrombin variant with Arg129 mutated to Met	17%	0.16 nM	1020 s⁻¹	10000	1020 ± 120 s⁻¹	1.3±0.1 × 10^3 M^−1s^−1	2.3	1.3–2.3 fold	7.6±0.3 ×10^4 M^−1s^−1	0.99	6.9±0.4 × 10^1 M^−1s^−1	1.3	6.2±0.3 × 10^3 M^−1s^−1	0.62	
KKR (WT): Recombinant wild-type β-antithrombin (Asn135 mutated to Gln) with C-terminal 6XHis-tag, expressed in Sf9 insect cells				6 × 10^6	1140 ± 110 s⁻¹	5.7±0.4 × 10^2 M^−1s^−1	1			1	5.4±0.4 × 10^1 M^−1s^−1	1		1	
KMR: His-tagged recombinant β-antithrombin variant with Lys125 mutated to Met	24%	0.86 nM	550 to 690 s⁻¹	4300	550 ± 40 s⁻¹	1.2±0.1 × 10^3 M^−1s^−1	2.1	1.3–2.3 fold	8.1±0.3 ×10^4 M^−1s^−1	1.1	9.6±0.6 × 10^1 M^−1s^−1	1.8	6.8±0.8 × 10^3 M^−1s^−1	0.68	
MKR: His-tagged recombinant β-antithrombin variant with Lys114 mutated to Met		560 nM	40 s⁻¹	8^c	17 ± 2 s⁻¹	2.6±0.3 × 10^2 M^−1s^−1	0.46		6.4±0.3 ×10^4 M^−1s^−1	0.83			2.1±0.1 × 10^3 M^−1s^−1	0.21	k+2, forward conformational activation rate constant (Rapid; listed as Lys114): ~ 20 s^−1; k−2, reverse conformational activation rate constant (Rapid): 23±2^c s^−1
B1		70 nM	550 to 690 s⁻¹	~400^c	690 ± 240 s⁻¹	2.0±0.1 ×10^3 M^−1s^−1	3.5	2.8–3.5 fold	5.6±0.4 ×10^4 M^−1s^−1	0.73	1.5±0.2 × 10^2 M^−1s^−1	2.8	3.6±0.2 × 10^3 M^−1s^−1	0.36	Heparin pentasaccharide binding stoichiometry [1]: ~0.5 mole heparin/mole antithrombin; k−2, reverse conformational activation rate constant (Rapid): 74±7^c s^−1; k−2, reverse conformational activation rate constant (Rapid; listed as Lys125/Arg129): ~ 70 s^−1
B2	60%									0.04	2.3±0.2 × 10^1 M^−1s^−1	0.43		0.003	Heparin-activated reactivity with factor IXa, % of wild-type (factor IXa): 0.3%
B3		18000 nM				3.5±0.5 ×10^2 M^−1s^−1	0.61		8.5±0.4 ×10^4 M^−1s^−1	1.1	1.3±0.2×10^1 M^−1s^−1	0.24	2.1±0.1 × 10^3 M^−1s^−1	0.21	1/K2 (Rapid; [2]): ~10^d; Observed rate constant kobs of pentasaccharide binding, no saturable increase (Rapid; over the range 0.5–20 μM heparin, I 0.04, pH 6, 25°C): ~ 60 s^−1
B4		45000 nM							2.3±0.3 ×10^4 M^−1s^−1	0.30			3.0±0.1 × 10^2 M^−1s^−1	0.03	1/K2 (Rapid; [2]): ~0.5^d; Heparin-activated reactivity with factor IXa, % of wild-type (factor IXa): 3%
